Laboratory results from ChEMBL document CHEMBL2385016, “Inhibition of VEGF expression in cancer cells and endothelial cell differentiation by synthetic stilbene derivatives” (Bioorg Med Chem, 2013).
Values after ≈ are worked out from the molar mass of the structure shown. Active and inactive are the calls of the source. The calls are words filed in the database; no cut-off is given here.

Key:
HT-29 [1] = assay: Antiproliferative activity against human HT-29 cells after 3 days by MTT assay; assay type: functional, cell-based; details: HT-29, 72 h
In short: (§1)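 MTT dye reduction. 3×10^3 BAE cells (collagenase-isolated) or 5×10^3 HT-29 cells per well in DMEM with 10% FBS, exposed to serial dilutions for 3 days at 37 °C, 5% CO2. MTT (5 mg/ml in PBS) added for 4 h, formazan dissolved in 0.04 N HCl/2-propanol, absorbance at 550 nm. Triplicate; IC50 is the concentration giving 50% survival. Compounds from 10 mg/mL DMSO stocks.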

[2] = Antiangiogenic activity against BAEC assessed as inhibition of tube formation after 7 hrs by matrigel assay; assay type: functional; details: Bos taurus
In short: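 Wells coated with Matrigel (about 10.5 mg/mL), polymerized at least 30 min at 37 °C. 5×10^4 BAE cells seeded in DMEM with a range of compound concentrations. Incubated 7 h at 37 °C, 5% CO2, then viewed and photographed at 200×. Two observers scored tube formation. Value is the minimal concentration inhibiting differentiation.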

[3] = Antiproliferative activity against BAEC after 3 days by MTT assay; assay type: functional; details: Bos taurus, 72 h; in short: as §1
HT-29 [4] = assay: Inhibition of VEGF protein production in human HT-29 cells at 10 ug/mL after 72 hrs by ELISA relative to control; assay type: functional
In short: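 HT-29 cells at 70–80% confluence were serum-starved 24 h, then treated 72 h with compound in DMSO. VEGF secreted into culture supernatants was measured by human VEGF ELISA kit in ng/mL and compared with untreated and DMSO controls. At least three measurements per condition; mean ± SEM; one-sample t-tests.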

HT-29 [5] = assay: Inhibition of VEGF mRNA expression in human HT-29 cells at 10 ug/mL after 48 hrs by RT-PCR analysis relative to control; values are per cent of control; details: HT-29, 48 h
HT-29 [6] = assay: Inhibition of VEGF protein production in human HT-29 cells at 10 ug/mL after 72 hrs by ELISA relative to control; values are per cent of control; details: HT-29, 72 h
HT-29 [7] = assay: Inhibition of VEGF mRNA expression in human HT-29 cells at 20 ug/mL after 48 hrs by RT-PCR analysis relative to control; values are per cent of control; details: HT-29, 48 h
HT-29 [8] = assay: Inhibition of VEGF protein production in human HT-29 cells at 20 ug/mL after 72 hrs by ELISA relative to control; values are per cent of control; details: HT-29, 72 h

Compound	IC50 (HT-29 [1]) [µM]	MIC [2] [µM]	IC50 [3] [µM]	inhibition (HT-29 [4])	level, % of control at 10 µg/mL (HT-29 [5]) [%]	level, % of control at 10 µg/mL (HT-29 [6]) [%]	level, % of control at 20 µg/mL (HT-29 [7]) [%]	level, % of control at 20 µg/mL (HT-29 [8]) [%]
C=CCOc1ccc(/C=C/c2ccccc2)cc1	23	106 (≈ 25 µg/mL)	> 400	–	–	–	–	–
COc1ccccc1/C=C/c1ccccc1	42.8	59.5 (≈ 12.5 µg/mL)	152	Active	70	–	–	–
Oc1cccc(/C=C/c2ccccc2)c1 [(E)-3-STILBENOL]	127	32 (≈ 6.28 µg/mL)	91.7	–	–	–	–	–
C=CCOc1ccccc1/C=C/c1ccccc1	55	53 (≈ 12.5 µg/mL)	313	–	50	41	–	–
Oc1ccc(/C=C/c2cc(O)cc(O)c2)cc1 [RESVERATROL]	110	54.8 (≈ 12.5 µg/mL)	48	–	–	–	86	65
Oc1ccc(/C=C/c2ccccc2)cc1 [(E)-4-STYRYLPHENOL]	34.6	32 (≈ 6.28 µg/mL)	33.6	–	–	–	–	–
Oc1ccccc1/C=C/c1ccccc1	112	32 (≈ 6.28 µg/mL)	107	–	91	41	–	–
COc1ccc(/C=C/c2ccccc2)cc1	26	475 (≈ 99.9 µg/mL)	418	–	–	–	–	–
